An excerpt weighted towards active compounds, which were near 3.7% of everything screened.
hERG protect – compounds protecting human hERG from proarrhythmic drug block. Q12809. CHO-hERG, FluxOR thallium flux, dofetilide IC70 present. activation (rescue from dofetilide block), less the hit threshold, % at 10 µM. 310,000 tested, 0.51% active;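 active means activation above the mean of controls blocked by dofetilide plus 5 SD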;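 further: thallium influx through hERG after potassium depolarization seen as dye fluorescence rise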
KCNQ1 pot – human KCNQ1 channel potentiation or activation. B-score at 10 µM. P51787. 310,000 tested, 0.35% active. CHO-K1 KCNQ1, thallium flux FluxOR fluorescence; hits give high values;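 active means fluorescence ratio B-score, a plate-corrected score, at least three library SD, with initial intensity B-score within 5 SD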
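Doses: Single concentration per compound, DMSO matched to controls | Test system: KCNQ1-transfected CHO-K1 cells | Timing: 90 min dye loading and 20 min compound exposure, both at room temperature | Measured by: Kinetic FluxOR thallium fluorescence, 10-s 1-Hz baseline, 110-s post-stimulus read | Medium: Assay buffer with matched DMSO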
KCNK9 block – inhibitors of human KCNK9 two-pore domain potassium channel | Q9NPC2 | HEK293 KCNK9, FluxOR thallium flux fluorescence; hits give low values | B-score at 10 µM | 310,000 tested, 1.2% active | AID 488922;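 active means ratio B-score over 3 SD below the library mean, with starting fluorescence within 5 SD of its mean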;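 further: negative B-score means less thallium flux so channel inhibition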
Target sequence (Q9NPC2 whole entry, looked up, the tested form may be a part): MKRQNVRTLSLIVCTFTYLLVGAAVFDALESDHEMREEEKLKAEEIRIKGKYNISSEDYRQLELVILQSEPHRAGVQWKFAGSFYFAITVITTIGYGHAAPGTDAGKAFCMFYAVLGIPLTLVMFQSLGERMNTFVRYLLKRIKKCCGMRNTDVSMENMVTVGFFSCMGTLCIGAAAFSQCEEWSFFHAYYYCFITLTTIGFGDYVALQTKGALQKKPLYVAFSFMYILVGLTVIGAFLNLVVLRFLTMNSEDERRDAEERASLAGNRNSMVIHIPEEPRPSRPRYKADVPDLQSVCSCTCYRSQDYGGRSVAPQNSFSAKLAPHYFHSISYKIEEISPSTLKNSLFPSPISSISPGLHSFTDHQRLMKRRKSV
KCNQ1 block – inhibitors of human KCNQ1 potassium channel. CHO-K1 KCNQ1, FluxOR thallium flux fluorescence; hits give high values. P51787. 310,000 tested, 1.3% active. B-score at 10 µM;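 active means compounds whose thallium flux B-score, printed positive for inhibition, exceeds three library SD while starting fluorescence stays within three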;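 further: channel opened by potassium depolarization with thallium stimulus after 20 min compound exposure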
KCNK3 inh – human KCNK3 channel inhibition, primary screen. O14649. CHO-KCNK3 thallium flux, FluxOR fluorescence; hits give low values. B-score at 10 µM. 340,000 tested, 0.84% active;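 active means B-score under library mean minus 4 SD, starting fluorescence ratio at most library mean plus 5 SD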;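 further: more negative B-score means stronger inhibition of thallium flux through KCNK3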
Kir21 block – blocks the mouse Kir2.1 inward-rectifier potassium channel. HEK293-Kir2.1, FluxOR thallium flux fluorescence; hits give low values. AID 1672. B-score at 10 µM. P35561. 310,000 tested, 0.85% active;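 active means fluorescence ratio B-score at or below minus 3 SD of library scores, with starting-brightness B-score within 2 SD, cut at about -4.2 in these data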;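 further: channel flux triggered by added potassium and thallium sulfate stimulus; B-score of peak minus minimum fluorescence over baseline after thallium stimulus; more negative B-score means stronger Kir2.1 block with less thallium influx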
KCNK9 inh conf – confirmation of human KCNK9 potassium channel inhibitors; inhibition, % at 10 µM; 4,900 tested, 43% active; AID 492992; shares compounds with KCNK9 block; HEK293 KCNK9 cells, FluxOR thallium flux fluorescence;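 active means thallium signal inhibited by more than 5 SD of the compound-free buffer control wells, on both duplicate plates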;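 further: 0% = assay buffer control wells without compound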
Kir2-1 spec – tests whether KCNK9 modulators also affect mouse Kir2.1 | shares compounds with KCNK9 block | Kir2.1 cells, FluxOR thallium flux fluorescence | inhibition, % at 10 µM | 4,900 tested, 4% active | AID 492993;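 active means thallium signal drop more than 5 SD beyond the mean of the no-compound control wells, seen in both duplicate plates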;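 further: signal is fluorescence rise after thallium addition divided by baseline fluorescence; plate controls were assay buffer only for no effect and full block by chlorpromazine control for full effect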
KCNK9 uninduced – second counter-screen for KCNK9 modulators: effect in non-induced cells; shares compounds with KCNK9 block; non-induced KCNK9-HEK293, FluxOR thallium flux; inhibition, % at 10 µM; 4,900 tested, 40% active;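 active means thallium signal drop beyond 5 SD of the untreated control mean, on both duplicate plates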;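 further: plate controls were buffer only IC0 wells for no effect and SID17386958 at its maximal inhibitory level for full effect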
* = called active by the depositor; i = inactive; · = no result given.

SMILES | hERG protect | KCNQ1 pot | KCNK9 block | KCNQ1 block | KCNK3 inh | Kir21 block | KCNK9 inh conf | Kir2-1 spec | KCNK9 uninduced
C=C1CCC2C(C)(C)[C@H](O)CC[C@@]2(C)[C@@H]1COc1cc(=O)oc2ccccc12 (stereo partly drawn) | -18.6 | i | -13.4* | i | i | 0.3 | 59.5%* | i | 25.5%*
COc1ccccc1N1CCN(C2CCCN(S(=O)(=O)c3cccc(Cl)c3)C2)CC1 (stereo not drawn) | -12.1 | i | i | i | i | 1.62 | i | i | i
O=C(Nc1nc2ccccc2[nH]1)c1ccc(Br)o1 | -10.9 | i | i | i | i | 0.93 | · | · | ·
CC1(C)CC(=O)c2c(O)cc(OCc3ccc(Br)cc3)cc2O1 | -12.1 | i | -8.4* | i | i | -1.99 | 73.0%* | i | 41.5%*
CCC(=O)N1CCN(c2nc(CC)nc3sc4c(c23)CCCC4)CC1 | 1.7 | i | i | i | i | 0.12 | · | · | ·
CC(NCc1ccc(OCc2ccc(Cl)cc2)cc1)C(O)c1ccccc1 (stereo not drawn) | -36.6 | i | i | i | i | 0.09 | · | · | ·
COc1ccccc1OCCCOc1ccc([N+](=O)[O-])cc1Cl | -5.6 | i | i | i | i | 0.36 | i | i | 36.5%*
O=C1c2ccccc2C(=O)N1CC#CCN1CCN(C(c2ccccc2)c2ccccc2)CC1 | -11.8 | i | i | i | i | 1.01 | i | i | i
Cc1cc(C(=O)Cn2nnc(-c3ccc(Cl)cc3)n2)c(C)n1-c1ccccc1 | -18.6 | i | i | i | i | -0.51 | i | i | i
Oc1ccc2ccccc2c1CN1CCN(C/C=C/c2ccccc2)CC1 | -8.8 | i | i | i | i | 1.85 | i | i | i
CN(C(=O)CSc1nc2c(cnn2-c2ccccc2)c(=O)[nH]1)C1CCS(=O)(=O)C1 (stereo not drawn) | -10.2 | i | i | i | · | 0.07 | · | · | ·
Cc1cccc(-c2onc3ccc(C(=O)/C=C/N(C)C)cc23)c1 | -2.2 | i | i | i | i | -0.12 | i | i | i
COc1cc(OC)c(OC)cc1CN1CCCC(C(=O)c2ccccc2SC)C1 (stereo not drawn) | -9.0 | i | i | i | i | -1.67 | i | i | i
CCOC(=O)C1CCN(CCCSc2ccc(Cl)cc2)CC1 | -5.1 | i | i | i | i | -4.25* | i | i | i
O=C(CNC(=O)c1cccc([N+](=O)[O-])c1)NC1CCCc2ccccc21 (stereo not drawn) | · | · | · | · | i | · | · | · | ·
O=C(CN1C(=O)c2cccnc2Oc2ccc(Cl)cc21)NC1CCCCC1 | -6.6 | i | i | i | i | 0.75 | · | · | ·
Cc1ccccc1C(=O)OCCN(C)Cc1ccccc1 | -11.9 | i | i | i | i | -4.11 | · | · | ·
CCOC(=O)c1c(N)sc(C(O)(C(F)(F)F)C(F)(F)F)c1-c1ccc(F)cc1 | -38.6 | i | -9.27* | i | -12.2* | -0.47 | 54.0%* | i | 39.0%*
Cc1cccc(OCc2cc(-c3ccccc3)no2)c1C | -8.9 | i | i | i | i | 1.79 | · | · | ·
O=C(CCCCCNC(=O)N1CCn2c1nc1ccccc12)NCc1ccccc1Cl | -13.7 | i | i | i | i | 0.57 | · | · | ·
O=S(=O)(Nc1nc2ccccc2nc1Nc1cccc(S(=O)(=O)N2CCCCC2)c1)c1ccccc1 | -21.0 | i | i | i | i | -3.95 | i | i | 25.0%*
COc1cccc(CNCc2ccc(OC)c3ccccc23)c1OC | -10.1 | i | i | i | i | -1.07 | · | · | ·
CCCCCCCC(=O)NNC(=O)c1c(O)c2ccccc2n(CCC)c1=O | -7.1 | i | i | i | i | -0.25 | i | i | i
CC(NC(=O)CSc1nnnn1C1CC1)c1ccccc1Br (stereo not drawn) | · | · | · | · | i | · | · | · | ·
O=C(Nc1cccnc1)Nc1cc(Cl)cc(Cl)c1 | -18.3 | i | i | i | i | 0.6 | · | · | ·
SMILES | hERG protect | KCNQ1 pot | KCNK9 block | KCNQ1 block | KCNK3 inh | Kir21 block | KCNK9 inh conf | Kir2-1 spec | KCNK9 uninduced
Cc1ccc(C(=O)OCC(=O)N2CCC(C)CC2)cc1S(=O)(=O)N1CCCCC1 | -9.2 | i | i | i | i | -2.77 | i | i | i
COc1ccc(CCN2CCCC(CN(C)Cc3cc(OC)c(OC)c(OC)c3)C2)cc1 (stereo not drawn) | -9.1 | i | i | i | i | 1.17 | · | · | ·
Cc1ccccc1CSCCNC(=O)CCSc1ccccc1 | -19.8 | i | i | i | i | -3.08 | i | i | i
O=C(Cc1cccs1)Nc1ccc(-c2nnc(-c3ccccc3)o2)cc1 | -0.7 | i | i | i | i | 0 | · | · | ·
Oc1ccc(C[C@H]2CNC(=S)N2CC2CCCN2C[C@H](Cc2ccc(O)cc2)N2C[C@H](Cc3ccc(O)cc3)N(CC3CCCCC3)C2=S)cc1 (stereo partly drawn) | · | · | · | · | i | · | · | · | ·
Fc1ccc(CSc2nnc(-c3cccnc3)o2)cc1 | -0.7 | i | i | i | i | 0.67 | · | · | ·
O=S(=O)(c1cc(Cl)cc(Cl)c1)N1CCCC1c1nc2ccccc2s1 (stereo not drawn) | -6.1 | i | i | i | i | 1.05 | · | · | ·
CC1CCN(S(=O)(=O)CCNC(=O)c2ccc(F)cc2)CC1 | -10.2 | i | i | i | i | 0 | · | · | ·
CN(C(=O)COC(=O)CNC(=O)c1ccc(Cl)cc1Cl)c1ccccc1 | -5.7 | i | i | i | i | -0.64 | · | · | ·
O=C(OCC#CCSc1nnc(-c2ccc(Br)cc2)o1)c1cccs1 | -8.8 | i | -11.9* | i | i | -0.91 | i | i | 40.0%*
Cc1[nH]n2c(=O)cc(C(C)C)nc2c1-c1ccccc1 | -2.7 | i | i | i | i | -0.85 | · | · | ·
Cc1cc(C)cc(-n2ncc3c2CCCC3NC(=O)CCCn2cncn2)c1 (stereo not drawn) | -4.5 | i | i | i | i | 1.29 | · | · | ·
O=C(N/N=C/c1cc(Br)ccc1O)c1ccncc1 | -19.6 | i | i | i | i | 1.66 | · | · | ·
O=C(O)c1ccccc1-c1ccc(/C=C/c2cc(C(F)(F)F)[nH]c(=O)n2)o1 | -42.5 | i | i | i | i | -14 | · | · | ·

Source: PubChem (Johns Hopkins Ion Channel Center)
